Laboratory results reported in ChEMBL document CHEMBL1148611, “Selective inhibition of matrix metalloproteinase isozymes and in vivo protection against emphysema by substituted gamma-keto carboxylic acids” (J Med Chem, 2006).
Activity calls are given as the source filed them. The rule behind the calls is not given here.

What was measured:
[1] = molecular target: T1, Matrix metalloproteinase-9 (Homo sapiens, UniProt P14780); assay: Inhibitory activity against MMP9
[2] = molecular target: T2, Interstitial collagenase (Homo sapiens) (UniProt P03956); assay: Inhibitory activity against MMP1 upto 50uM
T2 sequence (whole entry): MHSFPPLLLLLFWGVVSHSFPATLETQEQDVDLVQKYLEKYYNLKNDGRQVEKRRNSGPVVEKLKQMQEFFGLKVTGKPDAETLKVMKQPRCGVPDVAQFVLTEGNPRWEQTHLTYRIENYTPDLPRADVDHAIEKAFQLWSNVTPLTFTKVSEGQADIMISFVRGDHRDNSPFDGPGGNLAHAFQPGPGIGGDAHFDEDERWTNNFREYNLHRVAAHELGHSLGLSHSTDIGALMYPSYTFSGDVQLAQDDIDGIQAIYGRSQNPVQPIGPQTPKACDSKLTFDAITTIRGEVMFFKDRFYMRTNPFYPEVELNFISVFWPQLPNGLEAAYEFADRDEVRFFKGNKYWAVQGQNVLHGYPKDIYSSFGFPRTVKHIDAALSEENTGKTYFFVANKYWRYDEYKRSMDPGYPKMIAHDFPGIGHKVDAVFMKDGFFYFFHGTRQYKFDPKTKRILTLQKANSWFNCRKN

[3] = molecular target: 72 kDa type IV collagenase (Homo sapiens, UniProt P08253); assay: Inhibitory activity against MMP2
Sequence of 72 kDa type IV collagenase (P08253 whole entry): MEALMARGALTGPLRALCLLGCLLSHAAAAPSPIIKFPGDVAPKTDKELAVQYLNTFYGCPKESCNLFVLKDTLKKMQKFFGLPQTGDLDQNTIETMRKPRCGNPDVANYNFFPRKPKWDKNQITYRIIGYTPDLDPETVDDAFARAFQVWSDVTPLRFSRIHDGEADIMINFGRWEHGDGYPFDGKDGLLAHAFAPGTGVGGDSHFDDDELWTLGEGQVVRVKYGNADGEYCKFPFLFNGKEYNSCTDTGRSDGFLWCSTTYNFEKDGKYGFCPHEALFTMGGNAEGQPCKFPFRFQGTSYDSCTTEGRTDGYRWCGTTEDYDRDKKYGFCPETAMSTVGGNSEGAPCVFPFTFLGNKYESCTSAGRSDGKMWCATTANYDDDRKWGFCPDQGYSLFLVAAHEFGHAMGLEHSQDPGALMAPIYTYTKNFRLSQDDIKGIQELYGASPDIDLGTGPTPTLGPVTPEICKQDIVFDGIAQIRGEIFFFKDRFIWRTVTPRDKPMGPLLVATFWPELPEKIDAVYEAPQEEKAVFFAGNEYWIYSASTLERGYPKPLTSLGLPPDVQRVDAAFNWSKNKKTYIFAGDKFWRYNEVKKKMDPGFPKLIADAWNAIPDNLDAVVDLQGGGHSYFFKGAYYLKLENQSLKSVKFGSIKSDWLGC

[4] = molecular target: T3, Matrix metalloproteinase-16 (Homo sapiens, UniProt P51512); assay: Inhibitory activity against MMP16 upto 50uM
T3 sequence (P51512 whole entry): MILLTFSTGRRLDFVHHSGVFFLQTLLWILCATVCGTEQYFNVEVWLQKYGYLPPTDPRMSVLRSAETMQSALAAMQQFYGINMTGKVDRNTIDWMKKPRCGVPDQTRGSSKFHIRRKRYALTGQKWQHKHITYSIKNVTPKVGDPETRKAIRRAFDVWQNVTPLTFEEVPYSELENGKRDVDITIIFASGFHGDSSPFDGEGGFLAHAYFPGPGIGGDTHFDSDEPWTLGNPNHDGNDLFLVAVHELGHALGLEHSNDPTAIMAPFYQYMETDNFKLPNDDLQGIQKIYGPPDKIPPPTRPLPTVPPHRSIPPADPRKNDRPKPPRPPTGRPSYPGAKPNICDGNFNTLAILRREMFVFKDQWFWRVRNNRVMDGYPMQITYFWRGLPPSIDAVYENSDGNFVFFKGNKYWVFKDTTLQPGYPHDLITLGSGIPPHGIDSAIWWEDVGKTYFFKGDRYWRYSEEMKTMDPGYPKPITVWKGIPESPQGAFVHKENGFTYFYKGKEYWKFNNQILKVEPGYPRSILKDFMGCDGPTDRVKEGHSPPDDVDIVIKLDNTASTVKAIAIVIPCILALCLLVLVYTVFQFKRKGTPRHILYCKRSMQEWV

[5] = molecular target: T4, Matrilysin (Homo sapiens) (UniProt P09237); assay: Inhibitory activity against MMP7 upto 50 uM
T4 sequence (whole entry): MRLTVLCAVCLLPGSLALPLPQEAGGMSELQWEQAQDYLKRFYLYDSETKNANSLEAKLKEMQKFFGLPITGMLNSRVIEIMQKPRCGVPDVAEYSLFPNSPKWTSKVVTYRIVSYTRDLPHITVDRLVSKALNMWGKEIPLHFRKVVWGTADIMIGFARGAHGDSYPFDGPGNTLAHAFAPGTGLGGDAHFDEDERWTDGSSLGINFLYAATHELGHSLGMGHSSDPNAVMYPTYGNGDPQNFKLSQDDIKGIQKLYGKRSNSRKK

Syrian golden hamster = assay: Increase in lung weight, lung volumes, relative lung volumes and right ventricular hypertropy in PPE-treated Syrian hamster at 5 mg/kg; type: functional, organism-based; design: dose 5 mg/kg; conditions: Mesocricetus auratus, Heart right ventricle
How it was run: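 Male golden Syrian hamsters with PPE-induced emphysema, compared with saline-treated controls, PPE-only animals and compound/saline-treated animals. Read-outs were wet weight of the left lung, lung volume, relative lung volume and right ventricular hypertrophy.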

[6] = molecular target: T5, Matrix metalloproteinase-26 (Homo sapiens) (UniProt Q9NRE1); assay: Inhibitory activity against MMP26 upto 50uM
T5 sequence (whole entry): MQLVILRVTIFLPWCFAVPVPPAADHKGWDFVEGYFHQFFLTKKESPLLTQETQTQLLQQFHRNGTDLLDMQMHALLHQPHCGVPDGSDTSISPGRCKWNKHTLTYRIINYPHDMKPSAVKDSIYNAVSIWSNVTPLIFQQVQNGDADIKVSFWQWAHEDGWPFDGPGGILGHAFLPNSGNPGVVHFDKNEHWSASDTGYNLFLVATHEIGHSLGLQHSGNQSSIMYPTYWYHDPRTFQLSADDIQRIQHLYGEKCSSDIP

[7] = molecular target: Macrophage metalloelastase (Homo sapiens, UniProt P39900); assay: Inhibitory activity against MMP12
Sequence of Macrophage metalloelastase (P39900 whole entry): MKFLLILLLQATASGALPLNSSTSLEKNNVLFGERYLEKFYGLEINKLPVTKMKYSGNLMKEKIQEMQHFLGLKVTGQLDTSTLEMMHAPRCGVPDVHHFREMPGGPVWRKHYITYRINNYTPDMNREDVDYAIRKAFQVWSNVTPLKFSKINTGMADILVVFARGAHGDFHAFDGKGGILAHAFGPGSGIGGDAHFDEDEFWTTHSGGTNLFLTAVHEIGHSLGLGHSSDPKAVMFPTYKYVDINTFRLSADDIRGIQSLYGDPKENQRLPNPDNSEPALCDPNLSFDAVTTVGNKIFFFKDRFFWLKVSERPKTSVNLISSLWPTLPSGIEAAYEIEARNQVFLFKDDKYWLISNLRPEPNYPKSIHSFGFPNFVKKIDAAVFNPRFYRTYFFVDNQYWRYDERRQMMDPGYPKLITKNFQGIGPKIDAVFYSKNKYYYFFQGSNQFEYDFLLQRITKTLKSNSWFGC

[8] = molecular target: T6, Matrix metalloproteinase-15 (Homo sapiens, UniProt P51511); assay: Inhibitory activity against MMP15 upto 50uM
Target sequence in this assay (P51511 132-669 limits assumed): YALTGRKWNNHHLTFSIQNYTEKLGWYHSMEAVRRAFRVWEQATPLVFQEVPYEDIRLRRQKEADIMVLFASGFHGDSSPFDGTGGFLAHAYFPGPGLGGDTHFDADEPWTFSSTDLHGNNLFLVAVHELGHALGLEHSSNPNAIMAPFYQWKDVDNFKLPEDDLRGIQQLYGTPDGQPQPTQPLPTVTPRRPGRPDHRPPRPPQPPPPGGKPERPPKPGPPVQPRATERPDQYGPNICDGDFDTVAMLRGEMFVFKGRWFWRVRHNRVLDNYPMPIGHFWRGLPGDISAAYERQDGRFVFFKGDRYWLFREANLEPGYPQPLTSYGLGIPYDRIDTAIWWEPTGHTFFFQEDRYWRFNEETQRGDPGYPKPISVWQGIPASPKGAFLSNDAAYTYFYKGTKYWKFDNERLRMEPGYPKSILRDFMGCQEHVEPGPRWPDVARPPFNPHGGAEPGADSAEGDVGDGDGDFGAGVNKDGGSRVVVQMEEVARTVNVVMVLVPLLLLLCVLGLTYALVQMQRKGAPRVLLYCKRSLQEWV

[9] = molecular target: T4, Matrilysin (Homo sapiens); assay: Inhibitory activity against MMP7 upto 50uM
[10] = molecular target: T7, Matrix metalloproteinase-14 (Homo sapiens, UniProt P50281); assay: Inhibitory activity against MMP14 upto 50uM
[11] = molecular target: T1, Matrix metalloproteinase-9; assay: Inhibitory activity against MMP9 upto 50uM
[12] = molecular target: T6, Matrix metalloproteinase-15; assay: Inhibitory activity against MMP15
Target sequence in this assay (P51511 whole entry): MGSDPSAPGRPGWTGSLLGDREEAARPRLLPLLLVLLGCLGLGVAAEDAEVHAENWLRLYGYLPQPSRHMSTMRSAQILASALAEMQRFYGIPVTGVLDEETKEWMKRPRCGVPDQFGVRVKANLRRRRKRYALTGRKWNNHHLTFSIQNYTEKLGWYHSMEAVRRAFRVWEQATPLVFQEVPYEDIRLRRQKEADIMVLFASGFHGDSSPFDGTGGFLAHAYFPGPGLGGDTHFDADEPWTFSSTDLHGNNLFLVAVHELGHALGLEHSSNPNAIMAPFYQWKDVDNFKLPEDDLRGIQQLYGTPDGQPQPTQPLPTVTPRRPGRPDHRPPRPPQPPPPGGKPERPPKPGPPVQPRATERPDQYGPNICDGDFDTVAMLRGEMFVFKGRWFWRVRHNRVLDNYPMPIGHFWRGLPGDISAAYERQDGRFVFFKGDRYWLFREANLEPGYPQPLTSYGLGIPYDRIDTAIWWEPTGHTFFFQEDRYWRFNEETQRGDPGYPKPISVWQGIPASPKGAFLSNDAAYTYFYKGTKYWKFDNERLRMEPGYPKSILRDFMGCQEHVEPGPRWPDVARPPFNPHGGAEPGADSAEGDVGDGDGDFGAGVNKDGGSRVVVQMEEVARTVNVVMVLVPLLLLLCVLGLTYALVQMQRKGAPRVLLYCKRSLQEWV

[13] = molecular target: T8, Matrix metalloproteinase-26 (Homo sapiens, UniProt Q9NRE1); assay: Inhibitory activity against MMP26
T8 sequence (Q9NRE1 whole entry): T5 sequence (whole entry)

[14] = molecular target: T3, Matrix metalloproteinase-16; assay: Inhibitory activity against MMP16
[15] = molecular target: T7, Matrix metalloproteinase-14; assay: Inhibitory activity against MMP14

T1 sequence (P14780 whole entry): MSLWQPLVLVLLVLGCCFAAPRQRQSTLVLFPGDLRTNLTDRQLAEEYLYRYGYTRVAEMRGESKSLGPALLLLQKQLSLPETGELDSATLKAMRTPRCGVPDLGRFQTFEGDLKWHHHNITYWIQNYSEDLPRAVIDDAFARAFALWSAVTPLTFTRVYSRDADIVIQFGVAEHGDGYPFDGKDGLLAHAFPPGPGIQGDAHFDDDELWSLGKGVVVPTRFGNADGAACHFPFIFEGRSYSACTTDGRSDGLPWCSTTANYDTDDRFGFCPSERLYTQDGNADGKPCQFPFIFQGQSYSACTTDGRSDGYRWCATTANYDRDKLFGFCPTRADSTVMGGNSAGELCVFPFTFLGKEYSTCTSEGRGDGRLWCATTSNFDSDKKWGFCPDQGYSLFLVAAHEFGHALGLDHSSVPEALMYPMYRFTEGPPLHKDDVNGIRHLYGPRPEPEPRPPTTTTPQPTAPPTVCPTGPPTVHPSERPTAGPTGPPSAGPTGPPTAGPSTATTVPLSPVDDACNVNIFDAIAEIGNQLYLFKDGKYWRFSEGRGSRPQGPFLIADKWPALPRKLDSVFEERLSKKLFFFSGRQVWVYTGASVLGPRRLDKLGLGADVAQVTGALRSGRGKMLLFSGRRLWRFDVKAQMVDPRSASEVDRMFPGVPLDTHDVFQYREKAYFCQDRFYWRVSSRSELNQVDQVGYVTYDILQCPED

Structure (SMILES) | IC50 [1] [µM] | Activity [2] | IC50 [3] [µM] | Activity [4] | Activity [5] | Activity (Syrian golden hamster) | Activity [6] | IC50 [7] [µM] | Activity [8] | Activity [9] | Activity [10] | Activity [11] | IC50 [12] [µM] | IC50 [13] [µM] | IC50 [14] [µM] | IC50 [15] [µM]
CCCCCCC(CC(=O)O)C(=O)c1ccc(C#Cc2ccc(Cl)cc2)cc1 (stereo unspecified) | 1.51 | inactive | 0.55 | inactive | inactive | Active | inactive | 0.2 | inactive | inactive | – | – | – | – | – | –
O=C(O)CC(Cc1ccccc1)C(=O)c1ccc(C#Cc2ccccc2)cc1 (stereo unspecified) | 9.29 | – | 2.11 | – | – | – | – | 0.6 | – | – | – | – | – | – | – | –
CCCCCCC(CC(=O)O)C(=O)c1ccc(C#Cc2ccccc2)cc1 (stereo unspecified) | 5.41 | – | 1.66 | – | – | – | – | 0.45 | – | – | – | – | – | – | – | –
CCC(CC(=O)O)C(=O)c1ccc(C#CCOCc2ccccc2)cc1 (stereo unspecified) | – | inactive | 5.74 | inactive | inactive | – | inactive | 7.56 | inactive | – | inactive | inactive | – | – | – | –
CCC(CC(=O)O)C(=O)c1ccc(C#Cc2ccccc2)cc1 (stereo unspecified) | 3.6 | inactive | 0.44 | – | inactive | – | – | 0.48 | – | – | – | – | 13.9 | 18.1 | 32 | 30.6
O=C(O)CC(CC1CCCC1)C(=O)c1ccc(C#Cc2ccccc2)cc1 (stereo unspecified) | 3.39 | – | 1.12 | – | – | – | – | 0.32 | – | – | – | – | – | – | – | –
O=C(O)CC(Cc1ccc(F)cc1)C(=O)c1ccc(C#Cc2ccccc2)cc1 (stereo unspecified) | 10 | – | 3.43 | – | – | – | – | 1.14 | – | – | – | – | – | – | – | –
O=C(O)CCC(=O)c1ccc(C#CCOCc2ccccc2)cc1 | – | inactive | 23.1 | inactive | inactive | – | – | 25.7 | inactive | – | inactive | inactive | – | – | – | –
O=C(O)CCC(=O)c1ccc(C#CCO)cc1 | – | inactive | 15.4 | inactive | inactive | – | inactive | 24.7 | inactive | – | inactive | inactive | – | – | – | –
CCCCCCCCC#Cc1ccc(C(=O)CCC(=O)O)cc1 | – | inactive | 3.07 | inactive | inactive | – | inactive | 12.5 | inactive | – | inactive | inactive | – | – | – | –
